# High-throughput results deposited in PubChem BioAssay by The Scripps Research Institute Molecular Screening Center.
# VIM-2 inhibitor: inhibitors of Pseudomonas aeruginosa VIM-2 metallo-beta-lactamase | purified VIM-2, nitrocefin hydrolysis, epi-absorbance fluorescence | inhibition, % at 5.6 µM | 0.89% of 290,000 active | AID 1527;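 active = inhibition above the mean of all tested compounds plus 3 SD, cutoff set per screening run, cut at about 7.5% in these data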;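 note: red hydrolysis product quenches plate fluorescence so inhibitors raise well fluorescence; 0% = enzyme with DMSO and 100% = DMSO without enzyme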
# IMP-1 inhibitor: blocks Pseudomonas aeruginosa IMP-1 metallo-beta-lactamase | 0.45% of 290,000 active | purified IMP-1, nitrocefin hydrolysis, epi-absorbance fluorescence | AID 1556 | inhibition, % at 5.6 µM;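 active = inhibition above the mean plus 3 SD of all compounds in the same screening run, cut at about 4.5% in these data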;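 note: 0% = IMP-1 with DMSO and 100% = DMSO wells lacking enzyme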
#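 assay system = purified recombinant IMP-1 metallo-beta-lactamase enzyme | schedule = 15 min preincubation plus 25 min reaction at 25 °C | signal = Epi-absorbance fluorescence, 480 nm excitation, 530 nm emission | read-out basis = percent inhibition from optical density relative to buffer-blank wells | controls = IMP-1 with DMSO as 0%, enzyme-free DMSO as 100%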
# HGIII-sPLA2 inh: Blocks human group III sPLA2 activity. Q9NZ20. QFRET BODIPY PC-A2 liposome hydrolysis, fluorescence. inhibition, % at 12.2 µM. AID 743126. 0.56% of 370,000 active;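 active = inhibition above mean plus 3 SD of compounds lying within the high and low control bounds, cut at about 19% in these data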;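 note: 0% = median of test compound wells and 100% = no enzyme DMSO wells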
# Target sequence (Q9NZ20 whole entry, looked up): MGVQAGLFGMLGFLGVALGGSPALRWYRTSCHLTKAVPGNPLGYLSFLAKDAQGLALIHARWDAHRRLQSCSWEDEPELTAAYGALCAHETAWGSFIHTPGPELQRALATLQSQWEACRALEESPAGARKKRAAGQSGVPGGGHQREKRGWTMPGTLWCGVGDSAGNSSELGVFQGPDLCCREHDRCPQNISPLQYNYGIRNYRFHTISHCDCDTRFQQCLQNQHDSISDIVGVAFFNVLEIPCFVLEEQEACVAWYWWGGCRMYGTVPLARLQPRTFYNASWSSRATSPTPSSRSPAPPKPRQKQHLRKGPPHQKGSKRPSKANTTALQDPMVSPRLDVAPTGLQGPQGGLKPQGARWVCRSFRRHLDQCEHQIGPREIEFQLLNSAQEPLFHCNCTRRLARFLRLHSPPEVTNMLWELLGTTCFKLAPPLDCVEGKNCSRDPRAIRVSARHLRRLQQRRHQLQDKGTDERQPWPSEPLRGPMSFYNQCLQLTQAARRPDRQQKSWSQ
# PfM18AAP inh-1: blocks P. falciparum M18 aspartyl aminopeptidase; inhibition, % at 7.35 µM; 1.2% of 290,000 active; recombinant PfM18AAP, H-Glu-NHMec fluorogenic cleavage; AID 1822;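 active = inhibition above the campaign mean inhibition over all tested compounds plus 3 SD, cut at about 28% in these data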;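 note: 0% = plate median of test compound wells and 100% = 2 mM ZnCl2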
# PfM18AAP inh-2: PfM18AAP inhibition, confirmation; shares compounds with PfM18AAP inh-1; recombinant PfM18AAP, H-Glu-NHMec fluorogenic cleavage; inhibition, % at 7.35 µM; 28% of 2,400 active; AID 2170;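 active = mean inhibition over replicate wells above the hit cutoff set for the earlier primary screen, cut at about 29% in these data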;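 note: 0% = median of test compound wells and 100% = 2 mM ZnCl2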
# CTSL1 counter: counter-screen for PFM18AAP inhibitors: confirmation of human cathepsin L inhibitors; shares compounds with PfM18AAP inh-1; purified cathepsin L1, Z-Leu-Arg-MCA fluorescence; inhibition, % at 5.96 µM; 2,400 tested, under 10 active; AID 2178;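 active = average inhibition across replicates above the hit cutoff set in the earlier primary screen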;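 note: 0% = median of test compound wells and 100% = Z-Phe-Ala-diazomethylketone 1 µM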
# * hit, by the source's call; x = no result given. An excerpt weighted towards active compounds, which were near 2.4% of everything screened.
SMILES,VIM-2 inhibitor,IMP-1 inhibitor,HGIII-sPLA2 inh,PfM18AAP inh-1,PfM18AAP inh-2,CTSL1 counter
CCn1c(SCC(=O)c2ccc(-c3ccccc3)cc2)nnc1-c1ccc(C(C)(C)C)cc1,x,x,9,x,x,x
O=S(=O)(Nc1ccc2c(c1)nc1n2CCN(Cc2ccccc2)C1)c1ccccc1,2,3,-8,60*,-28,4
CCOC(=O)c1ccc(Nc2c(OCC)c(=O)c2=O)cc1,-2,-3,-10,3,x,x
c1ccc2sc(NN=C3CCCCCC3)nc2c1,-3,-4,4,33*,-35,0
CCc1ccc(NC(=O)NNC(=O)CCc2ccccc2)cc1,-7,-5,-9,-1,x,x
Cc1ccc(/C=C/C(=O)Nc2nn[nH]n2)o1,1,0,0,51*,14,6
C/C(Cn1nc([N+](=O)[O-])cc1C)=N\NC(=O)c1ccc(O)cc1O,-2,0,-9,41*,4,6
ON=C1C2CC=C(c3ccccc3)C1CCC2 (centres undefined),x,x,-1,x,x,x
Cc1cc(N)n(-c2ncnc3scc(-c4ccc(Cl)cc4)c23)n1,-3,-6,0,-1,x,x
COc1ccc(-c2c(C#Cc3ccsc3)c3cc(-c4ccc(C(N)=O)cc4)ccc3n2C)cc1,x,x,-3,x,x,x
CCSc1nnc(NC(=O)CSc2nnc(CNC(=O)c3ccc(OC)cc3)o2)s1,-5,-5,8,5,x,x
CCOC(=O)C1=C(CS(=O)(=O)c2ccc(F)cc2)NC(=O)NC1c1cc(OC)c(O)c(OC)c1 (centres undefined),-2,-2,-5,12,x,x
COc1cccc(C(c2c(N)[nH]c(=S)[nH]c2=O)c2c(N)[nH]c(=S)[nH]c2=O)c1,2,0,6,33*,-2,7
COc1ccc(/C(=N\Nc2ccccc2C(=O)O)c2ccccc2)cc1,-2,-3,-21,38*,-12,0
COCCNC(=O)Cn1cnc2c(cnn2-c2ccc(OC)cc2)c1=O,0,-3,-1,1,x,x
CNC[C@H](O)c1ccc(O)c(O)c1,-1,-4,11,54*,66*,-8
O=c1c2cn[nH]c2[nH]c(=S)n1-c1ccccc1Cl,-2,-2,6,37*,21,1
Nc1c(C(=O)NCCc2ccccc2)sc2nc(N3CCOCC3)c3c(c12)CCCC3,1,-2,-9,37*,-17,-3
O=C(NNC(=O)C1CCN(S(=O)(=O)c2ccccc2)CC1)c1ccccc1O,-4,-4,5,40*,-8,-7
COc1cccc(-c2cnc3c(NC(C)=O)cc(-c4cccc(C(=O)NCCN(C)C)c4)cn23)c1,x,x,-13,x,x,x
O=C(Nc1ccccc1C(F)(F)F)c1ncn[nH]1,-5,-4,-11,59*,57*,1
COc1ccc(C(=O)NNC(=S)NC(=O)c2ccc(F)cc2)cc1Br,x,x,0,x,x,x
CCN(CCCNC(=O)C1CCCN(S(=O)(=O)CC)C1)c1cccc(C)c1 (centres undefined),1,-1,0,47*,-40,-3
S=C(NNC(=S)Nc1ccc(Cl)cc1)NNc1ccccc1,x,x,3,x,x,x
Cc1nc(N)sc1-c1csc(N(C)c2ccc(O)cc2)n1,-4,-2,-7,33*,-25,0
SMILES,VIM-2 inhibitor,IMP-1 inhibitor,HGIII-sPLA2 inh,PfM18AAP inh-1,PfM18AAP inh-2,CTSL1 counter
O=c1cc2oc3cc(O)c(O)cc3c(-c3ccccc3[N+](=O)[O-])c-2cc1O,-12,-6,18,59*,49*,-1
CCn1c(C)nc2cc(C(=O)N/N=C/c3ccc(O)c(O)c3O)ccc21,-2,-1,-5,47*,38*,1
COc1cccc(NC(=O)Nn2cnnc2)c1,0,1,-1,63*,49*,1
COc1cc(C(=S)N2CCCC2)ccc1O,4,-1,1,-31,x,x
CCN1/C(=C/C(C)=C/c2sc3ccccc3[n+]2CC)Sc2ccccc21,2,-3,-13,44*,-35,-5
O=C(O)C1=C[C@@H](c2ccc3c(c2)OCO3)C[C@@H](OCc2ccc(CO)cc2)O1,3,-3,-2,36*,-13,2
CCOC(=O)c1[nH]c2ccc(F)cc2c1NC(=O)c1ccccc1C(=O)O,9.8*,3,0,33*,-34,3
COCCCn1c(-c2ccc(Cl)cc2)n[nH]c1=S,6,-3,14,24,x,x
CN(CCOc1ccccc1)C(=O)c1cc(S(=O)(=O)N2CCOCC2)c(Cl)cc1Cl,x,x,-4,x,x,x
